Source: article PMC11100557 (Science Advances, 2024)

How the values were obtained:
KIN10 mutant 3 = KIN10 mutant 3 (Arabidopsis thaliana, UniProt Q38997, K63A/K69A/L73A/R65A/R66A); assay: MST binding of ATP to KIN10 mutant 3; conditions: fig. S5
Outline: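 KIN10 kinase-domain mutant 3 (K63A-R65A-R66A-K69A-L73A), N-His6, expressed in E. coli BL21(DE3), Ni-NTA purified. Protein labeled with NT647 via NHS coupling to lysines (30 min on ice), free dye removed by size exclusion into MST buffer (50 mM phosphate pH 7.4, 150 mM NaCl, MgCl2, 1 mM DTT, 0.05% Tween 20).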

WT KIN10 [1] = target: T1, WT KIN10 (Arabidopsis thaliana, UniProt Q38997); assay: MST binding of T6P to WT KIN10 kinase domain
[2] = target: KIN10 mutant 1 (R23A-R32A-K34A) (Arabidopsis thaliana, UniProt Q38997, K34A/R23A/R32A); assay: MST binding of T6P to KIN10 mutant 1
Outline: (§1)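 Alanine-substituted KIN10 kinase domain was made by overlap PCR and cloned into pET28a. It was expressed with an N-terminal His6 tag in E. coli BL21(DE3) and Ni-NTA purified. Protein was NT647-NHS labelled and desalted into phosphate buffer pH 7.4 with NaCl, DTT and Tween 20. 100 nM labelled protein was mixed with a T6P serial dilution, and MST was read at 25°C (40% MST, 80% LED power).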

[3] = target: KIN10 mutant 2 (R52A-R53A-K54A-K56A) (Arabidopsis thaliana, UniProt Q38997, K54A/K56A/R52A/R53A); assay: MST binding of T6P to KIN10 mutant 2
Outline: as §1

[4] = target: T2, KIN10 mutant 3 (K63A-R65A-R66A-K69A-L73A) (Arabidopsis thaliana, UniProt Q38997, K63A/K69A/L73A/R65A/R66A); assay: MST binding of T6P to KIN10 mutant 3
KIN10 K63A = KIN10 K63A (Arabidopsis thaliana, UniProt Q38997, K63A); assay: MST binding of T6P to KIN10 K63A
Outline: (§2)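 N-terminal His6-tagged recombinant KIN10 was expressed in E. coli BL21(DE3), Ni-NTA purified, and NT647-labelled on lysines via NHS coupling. Free dye was removed by size exclusion into MST buffer (50 mM phosphate pH 7.4, 150 mM NaCl, 1 mM DTT, 0.05% Tween 20). 100 nM labelled protein was titrated with serially diluted T6P. Microscale thermophoresis was run at 25°C, 40% MST power and 80% LED power.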

KIN10 R66A = KIN10 R66A (Arabidopsis thaliana, UniProt Q38997, R66A); assay: MST binding of T6P to KIN10 R66A
Outline: as §2

KIN10 R141A = KIN10 R141A (Arabidopsis thaliana, UniProt Q38997, R141A); assay: MST binding of T6P to KIN10 R141A
Outline: as §2

KIN10 K63A-R66A-R141A = KIN10 K63A-R66A-R141A (Arabidopsis thaliana, UniProt Q38997, K63A/R141A/R66A); assay: biochemical; format: binding
WT KIN10 [5] = target: T1, WT KIN10; assay: KIN10 kinase activity assay with SPS peptide, WT KIN10; format: biochemical
[6] = target: T2, KIN10 mutant 3 (K63A-R65A-R66A-K69A-L73A); assay: KIN10 kinase activity assay with SPS peptide, mutant 3; format: biochemical; conditions: 1 mM T6P, 50 nM KIN10 mutant 3 plus 50 nM GRIK1
KIN10 mutant 1 = KIN10 mutant 1 (Arabidopsis thaliana, UniProt Q38997, K34A/R23A/R32A); assay: KIN10 kinase activity assay with SPS peptide, mutant 1; format: biochemical; conditions: 1 mM T6P, 200 ng KIN10 mutant 1 and 200 ng GRIK1
KIN10 mutant 2 = KIN10 mutant 2 (Arabidopsis thaliana, UniProt Q38997, K54A/K56A/R52A/R53A); assay: KIN10 kinase activity assay with SPS peptide, mutant 2; format: biochemical; conditions: 1 mM T6P, 200 ng KIN10 mutant 2 and 200 ng GRIK1
[7] = target: plant α-catalytic subunit of SnRK1 (Arabidopsis thaliana, UniProt Q38997); assay: Inhibition of the SnRK1 α-catalytic subunit by sugar phosphates; format: biochemical; conditions: table S4
GRIK1-KIN10 = conditions: MST; ref Zhai et al. ([9]); cited from earlier work

Chain of KIN10 K63A-R66A-R141A (Q38997 19-271 K63A/R66A/R141A limits assumed): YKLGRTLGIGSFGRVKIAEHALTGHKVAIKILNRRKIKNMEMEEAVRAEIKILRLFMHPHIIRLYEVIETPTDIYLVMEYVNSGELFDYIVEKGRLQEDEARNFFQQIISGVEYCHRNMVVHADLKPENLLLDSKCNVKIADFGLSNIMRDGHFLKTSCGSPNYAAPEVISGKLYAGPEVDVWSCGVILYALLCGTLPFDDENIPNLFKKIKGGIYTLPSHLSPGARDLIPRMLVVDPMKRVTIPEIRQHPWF
T1 sequence (Q38997 19-271 limits assumed): as the sequence (Q38997 19-271 K63A/R66A/R141A limits assumed) above, with A45K, A48R, A123R counted along it
T2 sequence (Q38997 19-271 K63A/R65A/R66A/K69A/L73A limits assumed): as the sequence (Q38997 19-271 K63A/R66A/R141A limits assumed) above, with R47A, K51A, L55A, A123R counted along it
Chain of KIN10 mutant 1 (R23A-R32A-K34A) (Q38997 19-271 R23A/R32A/K34A limits assumed): as the sequence (Q38997 19-271 K63A/R66A/R141A limits assumed) above, with R5A, R14A, K16A, A45K, A48R, A123R counted along it
Chain of KIN10 mutant 2 (R52A-R53A-K54A-K56A) (Q38997 19-271 R52A/R53A/K54A/K56A limits assumed): as the sequence (Q38997 19-271 K63A/R66A/R141A limits assumed) above, with R34A, R35A, K36A, K38A, A45K, A48R, A123R counted along it
Chain of KIN10 K63A (Q38997 19-271 K63A limits assumed): as the sequence (Q38997 19-271 K63A/R66A/R141A limits assumed) above, with A48R, A123R counted along it
Chain of KIN10 mutant 1 (Q38997 19-271 R23A/R32A/K34A limits assumed): as the sequence (Q38997 19-271 K63A/R66A/R141A limits assumed) above, with R5A, R14A, K16A, A45K, A48R, A123R counted along it
Chain of KIN10 R66A (Q38997 19-271 R66A limits assumed): as the sequence (Q38997 19-271 K63A/R66A/R141A limits assumed) above, with A45K, A123R counted along it
Chain of plant α-catalytic subunit of SnRK1 (Q38997 19-271 limits assumed): as the sequence (Q38997 19-271 K63A/R66A/R141A limits assumed) above, with A45K, A48R, A123R counted along it
Chain of KIN10 mutant 2 (Q38997 19-271 R52A/R53A/K54A/K56A limits assumed): as the sequence (Q38997 19-271 K63A/R66A/R141A limits assumed) above, with R34A, R35A, K36A, K38A, A45K, A48R, A123R counted along it
Chain of KIN10 R141A (Q38997 19-271 R141A limits assumed): as the sequence (Q38997 19-271 K63A/R66A/R141A limits assumed) above, with A45K, A48R counted along it
Chain of KIN10 mutant 3 (Q38997 19-271 K63A/R65A/R66A/K69A/L73A limits assumed): as the sequence (Q38997 19-271 K63A/R66A/R141A limits assumed) above, with R47A, K51A, L55A, A123R counted along it

Nc1ncnc2c1ncn2[C@@H]1O[C@H](COP(=O)(O)OP(=O)(O)OP(=O)(O)O)[C@@H](O)[C@H]1O [ATP, adenosine triphosphate]
Kd for ATP, mutant 3 compared with WT KIN10 (KIN10 mutant 3): no change

O=P(O)(O)OC[C@H]1O[C@H](O[C@H]2O[C@H](CO)[C@@H](O)[C@H](O)[C@H]2O)[C@H](O)[C@@H](O)[C@@H]1O [T6P, trehalose 6-phosphate]
Kd (WT KIN10 [1]): 28 ± 4 µM
Kd [2]: 26 ± 6 µM
Kd by MST ([2]; KIN10 mutant 1, Table 1 series): no significant difference
Kd [3]: 34 ± 5 µM
Kd by MST ([3]; KIN10 mutant 2, Table 1 series): no significant difference
Kd [4]: 165 ± 21 µM
reduction of affinity of T6P binding versus WT KIN10 ([4]; mutant 3 versus WT): fivefold
Kd (KIN10 K63A): 47 ± 7 µM
increase of Kd versus WT (KIN10 K63A; span over the three single mutants K63A, R66A and R141A, versus WT): 1.9- to 2.5 fold
Kd (KIN10 R66A): 40 ± 5 µM
Kd (KIN10 R141A): 52 ± 7 µM
Kd (KIN10 K63A-R66A-R141A; Kds determined by MST, KIN10 K63A-R66A-R141A, Table 2 series): 143 µM
increase in Kd versus WT (KIN10 K63A-R66A-R141A; triple mutant K63A-R66A-R141A versus WT): sevenfold
IC50 (WT KIN10 [5]): 40 µM
change of basal activity of WT KIN10 on addition of T6P (WT KIN10 [5]; 1 mM T6P, 50 nM KIN10, no GRIK1): doubling
reduction of mutant 3 activation by GRIK1 in the presence of T6P [6]: no reduction
activation of mutant 1 by GRIK1 in the presence of T6P (KIN10 mutant 1): reduced
activation of mutant 2 by GRIK1 in the presence of T6P (KIN10 mutant 2): reduced
inhibition of the plant α-catalytic subunit of SnRK1 [7]: specifically inhibited
reduction of affinity of GRIK1 for KIN10 on T6P binding (GRIK1-KIN10): threefold
